Data set [1] has as its system hIAPP fibrils. Description: Transmission electron microscopy of hIAPP fibrils. In kind it is biochemical, human. The following applies: 37°C, 20 h; for hIAPP fibrils by TEM in the presence of protein: hIAPP 25 μmol/l with 0.5 μmol/l protein.
The target of data set [2] is NEPx (Homo sapiens, UniProt P08473, E585V). Description: Cleavage of hIAPP by catalytically compromised NEPx, reverse phase HPLC. As to conditions: 20 μmol/l hIAPP, 400 nmol/l NEPx, 37°C, 1 h. In kind it is biochemical. Summed up:
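Enzyme: recombinant human NEP ectodomain E585V mutant, expressed in CHO-S cells as a His-tagged growth hormone fusion. Purified by nickel affinity, PreScission removal of growth hormone, and MonoQ anion exchange. 20 μmol/l hIAPP incubated with the enzyme in 20 mmol/l MES, pH 6.5, at 37°C. Stopped with TFA to 0.5%. Reverse-phase HPLC on a C4 column.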

For data set [3], the system named is INS 832/13 insulinoma cells. Description: MTT assay, synthetic hIAPP-induced cytotoxicity. In kind it is cell-based, rat. The following applies: 48 h; for viable cells relative to vehicle control cells (MTT), peptide alone: 20 μmol/l synthetic peptide, INS 832/13, mean ± SEM. The method in brief:
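INS 832/13 cells were exposed to 20 μmol/l synthetic hIAPP plus 4, 40 or 400 nmol/l recombinant NEP or NEPx for 48 h, with vehicle (0.8% DMSO in media), 20 μmol/l rIAPP and 400 nmol/l transferrin controls. MTT added 1:10 from 5 mg/ml stock, 4 h at 37°C, HCl/isopropanol, A570. Viability as % of vehicle; mean ± SEM, n = 3 to 9, one-way ANOVA with Dunnett's test.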
On the technique in general: Formazan colour is commonly taken as a measure of viable cells.

In data set [4] the test system is INS 832/13 insulinoma cells. Description: Cleaved caspase-3 Western blot, synthetic hIAPP-induced apoptosis. In kind it is cell-based, rat. As to conditions: 20 μmol/l synthetic peptide, 24 h. (In general: A western blot detects proteins with antibodies after separation by electrophoresis.)
Data set [5] has as its target T1, NEP (Homo sapiens, UniProt P08473). Description: Fluorogenic assay of NEP activity, inhibition by phosphoramidon. In kind it is biochemical.
Data set [6] has as its target NEP^E585V mutant (NEPx) (Homo sapiens, UniProt P08473, E585V). In words: Fluorogenic assay of NEPx activity, inhibition by phosphoramidon. In kind it is biochemical. As to conditions: GAAF-4-MNA as substrate.
Data set [7] has as its target T1, NEP. In words: Cleavage of peptide by neprilysin, reverse phase HPLC and mass spectrometry. In kind it is biochemical. As to conditions: 37°C. Summed up: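 Purified His-tagged recombinant human NEP (CHO-S-expressed, nickel-affinity and anion-exchange purified), 400 nmol/l, incubated with 20 μmol/l hIAPP (from 2.5 mmol/l DMSO stock) in 20 mmol/l MES, pH 6.5, 37°C for 60 min, with or without phosphoramidon; catalytically compromised E585V mutant run in parallel. Stopped with TFA to 0.5%, reverse-phase HPLC on C4 column; products collected manually for mass spectral identification.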

For data set [8], the system named is NEP. The following applies: cited from earlier work.
The subject of data set [9] is neprilysin (NEP). In words: 400 nmol/l recombinant NEP in 20 mmol/l MES buffer, pH 6.5. As to conditions: human, 37°C, up to 60 min.
Data set [10] concerns INS 832/13 insulinoma cells. In words: MTT assay, hIAPP overexpression-induced cytotoxicity. In kind it is cell-based, rat. The following applies: 48 h; for effect on hIAPP overexpression-induced cytotoxicity (MTT), 400 nmol/l protein: adenovirus prepro-hIAPP-GFP MOI 100, 400 nmol/l protein in media. Summed up:
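INS 832/13 rat insulinoma cells (RPMI 1640, 11.1 mmol/l glucose, 10% FBS, 37°C, 5% CO2) transduced with adenovirus encoding prepro-hIAPP-GFP at MOI 100; GFP and prepro-rIAPP-GFP viruses as controls. Recombinant NEP or NEPx (4, 40, 400 nmol/l) or transferrin (400 nmol/l) added to media. After 48 h, MTT 4 h at 37°C, acidic isopropanol, A570; viability as % of vehicle control.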

Data set [11] can be described thus: Fluorogenic assay of NEP activity with GAAF-4-MNA as substrate. In kind it is biochemical. As to conditions: 100 μmol/l GAAF-4-MNA, 20 mmol/l MES pH 6.5, 37°C.
[12] abbreviates: 20 μmol/l synthetic hIAPP, mean ± SEM, n = 3 to 9.

“Also recorded” adds a separate entry of the source. Ends that are not written are not given here.

These results are taken from article PMC3660010 (Diabetologia, 2012).

As for `CC[C@H](C)[C@H](NC(=O)[C@H](C)NC(=O)CNC(=O)[C@H](Cc1ccccc1)NC(=O)[C@H](CC(N)=O)NC(=O)[C@H](CC(N)=O)NC(=O)[C@H](CO)NC(=O)[C@H](CO)NC(=O)[C@H](Cc1c[nH]cn1)NC(=O)[C@@H](NC(=O)[C@H](CC(C)C)NC(=O)[C@H](Cc1ccccc1)NC(=O)[C@H](CC(N)=O)NC(=O)[C@H](C)NC(=O)[C@H](CC(C)C)NC(=O)[C@H](CCCNC(=N)N)NC(=O)[C@H](CCC(N)=O)NC(=O)[C@@H](NC(=O)[C@H](C)NC(=O)[C@@H]1CSSC[C@H](NC(=O)[C@@H](N)CCCCN)C(=O)N[C@@H](CC(N)=O)C(=O)N[C@@H]([C@@H](C)O)C(=O)N[C@@H](C)C(=O)N[C@@H]([C@@H](C)O)C(=O)N1)[C@@H](C)O)C(C)C)C(=O)N[C@@H](CC(C)C)C(=O)N[C@@H](CO)C(=O)N[C@@H](CO)C(=O)N[C@H](C(=O)N[C@@H](CC(N)=O)C(=O)N[C@H](C(=O)NCC(=O)N[C@@H](CO)C(=O)N[C@@H](CC(N)=O)C(=O)N[C@H](C(=O)N[C@@H](Cc1ccc(O)cc1)C(N)=O)[C@@H](C)O)C(C)C)[C@@H](C)O` [hIAPP, IAPP (1–37, disulfide bridge 2–7, amide), reference compound], in [1] (hIAPP 25 μmol/l with buffer), the “hIAPP fibrils by TEM, untreated hIAPP (CTRL)” value is reported as “fibrils were observed”. In [2], the “cleavage of hIAPP by NEPx” value was “no cleavage”. For the same molecule, the “viable cells relative to vehicle control cells (MTT), peptide alone” value in [3] (n = 3 to 9) is 15.6 ± 3.5%. Further, the “induction of apoptosis (increase in cleaved caspase-3), peptide alone” value in data set [4] is reported as “induced apoptosis”.

With `CC(C)C[C@H](NP(=O)(O)O[C@@H]1O[C@@H](C)[C@H](O)[C@@H](O)[C@H]1O)C(=O)N[C@@H](Cc1c[nH]c2ccccc12)C(=O)O` [phosphoramidon], the “activity of NEP in the presence of phosphoramidon” value in data set [5] (GAAF-4-MNA as substrate) is reported as “undetectable levels”. In addition, the inhibition (usually the change of the read-out against control, counted positive when it falls) at 50 µM in [5] (read-out: inhibition of NEP activity) was above 99%. Moreover, the “activity of NEPx in the presence of phosphoramidon” value in data set [6] is “undetectable levels”. Also, the “effect of NEP inhibitor on hIAPP cleavage by NEP” value in data set [7] (20 μmol/l hIAPP, 400 nmol/l NEP, 60 min, HPLC) is “blocked”.

As to “IAPP (1–37, disulfide bridge 2–7, amide)”, the not cleaved entry in [8] is on record as “concluded that NEP did not cleave hIAPP”. The cleaved bond entry in [9] is recorded as “Arg11-Leu12, major; also recorded: Leu12-Ala13, major”.

Consider ILSSTNVGSNTY-NH2, for which the “further cleavage of the product by NEP” value in data set [7] (product of hIAPP (20 μmol/l) with 400 nmol/l NEP, initially increased with time, then decreased (HPLC)) was “appeared to be further cleaved”.

Consider “TF: transferrin used as protein control [reference compound]”, for which the “hIAPP fibrils by TEM in the presence of protein” value (“hIAPP fibrils … of protein” for short) in data set [1] is listed as “fibrils were observed”. Also, the “viable cells (MTT) with hIAPP in the presence of 400 nmol/l protein” value (“viable cells (MTT) … of 400 nmol/l protein” for short) in [3] (setting [12]) is on record as “did not protect”. Moreover, in data set [10], the “effect on hIAPP overexpression-induced cytotoxicity (MTT), 400 nmol/l protein” value is “had no effect”.

For “rIAPP: synthetic rodent islet amyloid polypeptide, non-aggregating control [reference compound]”, the “viable cells relative to vehicle control cells (MTT), peptide alone” value in [3] (n = 3 to 9) is listed as “did not cause significant cytotoxicity”. Further, the “induction of apoptosis (increase in cleaved caspase-3), peptide alone” value in [4] is “but not rIAPP, induced apoptosis”.

B1: NEPx: catalytically compromised NEP^E585V mutant ectodomain, about 80% pure (protein, UniProt P08473 52-750, looked up, variant E585V)
extracellular domain: YDDGICKSSDCIKSAARLIQNMDATTEPCTDFFKYACGGWLKRNVIPETSSRYGNFDILRDELEVVLKDVLQEPKTEDIVAVQKAKALYRSCINESAIDSRGGEPLLKLLPDIYGWPVATENWEQKYGASWTAEKAIAQLNSKYGKKVLINLFVGTDDKNSVNHVIHIDQPRLGLPSRDYYECTGIYKEACTAYVDFMISVARLIRQEERLPIDENQLALEMNKVMELEKEIANATAKPEDRNDPMLLYNKMTLAQIQNNFSLEINGKPFSWLNFTNEIMSTVNISITNEEDVVVYAPEYLTKLKPILTKYSARDLQNLMSWRFIMDLVSSLSRTYKESRNAFRKALYGTTSETATWRRCANYVNGNMENAVGRLYVEAAFAGESKHVVEDLIAQIREVFIQTLDDLTWMDAETKKRAEEKALAIKERIGYPDDIVSNDNKLNNEYLELNYKEDEYFENIIQNLKFSQSKQLKKLREKVDKDEWISGAAVVNAFYSSGRNQIVFPAGILQPPFFSAQQSNSLNYGGIGMVIGHVITHGFDDNGRNFNKDGDLVDWWTQQSASNFKEQSQCMVYQYGNFSWDLAGGQHLNGINTLGENIADNGGLGQAYRAYQNYIKKNGEEKLLPGLDLNHKQLFFLNFAQVWCGTYRPEYAVNSIKTDVHSPGNFRIIGTLQNSAEFSEAFHCRKNSYMNPEKKCRVW
modifications: extracellular domain
On to B1, for which the “NEP activity abolished by the E585V mutation” value in [11] was “greater than 98%”. In addition, in data set [11] (fluorescence ex 340/em 425 nm), the “activity relative to wild-type NEP activity” value is listed as ~ 1.7%. The “hIAPP fibrils … of protein” value in data set [1] is “fibrils were observed”. Moreover, the “viable cells (MTT) … of 400 nmol/l protein” value in data set [3] (setting [12]) is 58.4 ± 9.3%. Also, the “effect on hIAPP overexpression-induced cytotoxicity (MTT), NEPx” value in [10] (adenovirus prepro-hIAPP-GFP MOI 100, 4, 40 or 400 nmol/l NEPx) is recorded as “had no effect”.

B2: NEP: recombinant ectodomain of human neprilysin expressed in CHO-S cells (protein, UniProt P08473 52-750, looked up)
extracellular domain: YDDGICKSSDCIKSAARLIQNMDATTEPCTDFFKYACGGWLKRNVIPETSSRYGNFDILRDELEVVLKDVLQEPKTEDIVAVQKAKALYRSCINESAIDSRGGEPLLKLLPDIYGWPVATENWEQKYGASWTAEKAIAQLNSKYGKKVLINLFVGTDDKNSVNHVIHIDQPRLGLPSRDYYECTGIYKEACTAYVDFMISVARLIRQEERLPIDENQLALEMNKVMELEKEIANATAKPEDRNDPMLLYNKMTLAQIQNNFSLEINGKPFSWLNFTNEIMSTVNISITNEEDVVVYAPEYLTKLKPILTKYSARDLQNLMSWRFIMDLVSSLSRTYKESRNAFRKALYGTTSETATWRRCANYVNGNMENAVGRLYVEAAFAGESKHVVEDLIAQIREVFIQTLDDLTWMDAETKKRAEEKALAIKERIGYPDDIVSNDNKLNNEYLELNYKEDEYFENIIQNLKFSQSKQLKKLREKVDKDEWISGAAVVNAFYSSGRNQIVFPAGILQPPFFSAQQSNSLNYGGIGMVIGHEITHGFDDNGRNFNKDGDLVDWWTQQSASNFKEQSQCMVYQYGNFSWDLAGGQHLNGINTLGENIADNGGLGQAYRAYQNYIKKNGEEKLLPGLDLNHKQLFFLNFAQVWCGTYRPEYAVNSIKTDVHSPGNFRIIGTLQNSAEFSEAFHCRKNSYMNPEKKCRVW
modifications: extracellular domain
For the molecule B2, the “hIAPP fibrils … of protein” value in data set [1] is given as “fibrils were not seen”. For the same molecule, the “viable cells (MTT) with hIAPP in the presence of 4 nmol/l protein” value in [3] (20 μmol/l synthetic hIAPP, 4 nmol/l protein, not statistically significant) is listed as 39.4 ± 15.3%. For the same molecule, the “viable cells (MTT) with hIAPP in the presence of 40 nmol/l protein” value in data set [3] (20 μmol/l synthetic hIAPP, 40 nmol/l protein, mean ± SEM, n = 3 to 9) is recorded as 92.9 ± 9.5%. In addition, the “viable cells (MTT) … of 400 nmol/l protein” value in data set [3] (setting [12]) is given as 84.5 ± 7.3%. Further, the “effect on hIAPP overexpression-induced cytotoxicity (MTT), 400 nmol/l protein” value in data set [10] is recorded as “reduced this hIAPP induced cytotoxicity”. In addition, the “effect on hIAPP overexpression-induced cytotoxicity (MTT), lower concentrations of NEP” value in data set [10] (adenovirus prepro-hIAPP-GFP MOI 100, 4 or 40 nmol/l) is recorded as “had no effect”.
